According to PubChem BioAssay AID623962 (The Scripps Research Institute Molecular Screening Center, 2012):
Active and inactive are the calls of the source.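 The calls were made as follows: active = mean inhibition at 10 µM of 50% or more; inactive = mean inhibition at 10 µM below 50%.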

System: Huh-7.5 HCV Rluc replicon, luciferase luminescence, 72 h
Test: HCV RNA replication inhibitors in Huh-7.5 cells – cell-based, luminescence, Renilla luciferase replicon, orthogonal assay for HCV NS3 helicase inhibitor project, late-stage follow-up (AID 623962)
Details: at 10 µM; active compounds read high
How it was run: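 Assay system: Huh-7.5 HCV Renilla luciferase replicon cells | Compound: One concentration, 10 µM in 0.5% DMSO | Times: 4-5 h attachment, 72 h compound exposure at 37 °C | Detection: Renilla luciferase luminescence from cell lysate after freeze/thaw lysis | Evaluation: % replication inhibition versus DMSO-treated cells | Controls: DMSO-only wells as reference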

SMILES | inhibition
Cc1cc2sc(-c3ccc4nc(-c5ccc(N)cc5)sc4c3)nc2cc1S(=O)(=O)O | 28% (inactive)
Cc1ccc2nc(-c3ccc4nc(-c5ccc(NC(=O)Nc6ccccc6)cc5)sc4c3)sc2c1S(=O)(=O)O | -18% (inactive)
Cc1ccc2nc(-c3ccc4nc(-c5ccc(NC(=O)c6ccc(Cl)c(Cl)c6)cc5)sc4c3)sc2c1S(=O)(=O)O | 43% (inactive)
Cc1ccc2nc(-c3ccc4nc(-c5ccc(NC(=O)c6ccc7nc(-c8ccc(N)cc8)sc7c6)cc5)sc4c3)sc2c1S(=O)(=O)O | 37% (inactive)
Cc1ccc2nc(-c3ccc4nc(-c5ccc(NC(=O)c6cc(F)ccc6C(F)(F)F)cc5)sc4c3)sc2c1S(=O)(=O)O | 61%
Cc1cc2sc(-c3ccc(N)cc3)nc2cc1S(=O)(=O)O | 0% (inactive)
CCOc1ccc2nc(NC(=O)c3ccc4ncsc4c3)sc2c1 | 99%
Cc1ccc2nc(-c3ccc4nc(-c5ccc(NC(=O)c6cc(C(F)(F)F)ccc6F)cc5)sc4c3)sc2c1S(=O)(=O)O | 39% (inactive)
COc1ccc2sc(NC(=O)c3ccc4ncsc4c3)nc2c1 | 60%
Cc1ccc2nc(-c3ccc4nc(-c5ccc(NC(=O)c6cccc(Cl)c6)cc5)sc4c3)sc2c1S(=O)(=O)O | 54%
Cc1ccc2nc(-c3ccc(NC(=S)Nc4ccccc4Br)cc3)sc2c1 | 80%
Cc1ccc2nc(-c3ccc4nc(-c5ccc(NC(=O)c6cccc7ccccc67)cc5)sc4c3)sc2c1S(=O)(=O)O | -9% (inactive)
Cc1ccc2nc(-c3ccc4nc(-c5ccc(NC(=O)c6cccnc6)cc5)sc4c3)sc2c1S(=O)(=O)O | 51%
Cc1ccc2nc(-c3ccc(NC(=O)c4ccc(NC(=O)c5ccc(NC(=O)OCC6c7ccccc7-c7ccccc76)cc5)cc4)cc3)sc2c1S(=O)(=O)O | -14% (inactive)
Cc1ccc2nc(-c3ccc4nc(-c5ccc(NC(=O)c6ccc(Cl)cc6)cc5)sc4c3)sc2c1S(=O)(=O)O | 42% (inactive)
Cc1cc(C(O)(c2ccc(Nc3ccccc3)cc2)c2ccc(Nc3ccc(S(=O)(=O)O)cc3)cc2)ccc1N (configuration not stated) | 23% (inactive)
Cc1ccc2nc(-c3ccc4nc(-c5ccc(NC(=O)c6ccc(CNC(=O)OCC7c8ccccc8-c8ccccc87)cc6)cc5)sc4c3)sc2c1S(=O)(=O)O | 48% (inactive)
O=C(CCCCCCC(=O)Nc1ccc(-c2nc3ccccc3[nH]2)cc1)Nc1ccc(-c2nc3ccccc3[nH]2)cc1 | 96%
Cc1ccc2nc(-c3ccc4nc(-c5ccc(NC(=O)c6c(F)cccc6C(F)(F)F)cc5)sc4c3)sc2c1S(=O)(=O)O | 55%
Cc1ccc2nc(-c3ccc4nc(-c5ccc(NC(=S)Nc6ccccc6)cc5)sc4c3)sc2c1S(=O)(=O)O | 9% (inactive)
Cc1ccc2nc(-c3ccc4nc(-c5ccc(N(C)C(=O)c6ccc7ccccc7c6)cc5)sc4c3)sc2c1S(=O)(=O)O | 24% (inactive)
Cc1ccc2nc(-c3ccc4nc(-c5ccc(NC(=O)c6ccccc6)cc5)sc4c3)sc2c1S(=O)(=O)O | 45% (inactive)
